Results published in ChEMBL document CHEMBL3232922, “Discovery and SAR of 6-alkyl-2,4-diaminopyrimidines as histamine H₄ receptor antagonists” (J Med Chem, 2014).
pEC50, pKi: −log10 of the molar value. One block for each compound: values may come before it. Activity calls are given as the source filed them. The calls are words filed in the database; no cut-off is given here.

Columns and labels:
Histamine H4 receptor [1] = molecular target: T1, Histamine H4 receptor (Homo sapiens, UniProt Q9H3N8); experiment: Displacement of [3H]histamine from human recombinant histamine H4 receptor expressed in SK-N-MC cells after 45 mins by competition binding analysis; type: cell-based
Histamine H4 receptor [2] = molecular target: T1, Histamine H4 receptor; experiment: Agonist activity at human H4 receptor; details: read-out: EC50
Histamine H4 receptor [3] = molecular target: T1, Histamine H4 receptor; experiment: Antagonist activity at human histamine H4 receptor expressed in SK-N-MC cells assessed as reduction of histamine-induced inhibition of cAMP-mediated beta-galactosidase reporter gene activity treated 10 mins prior to histamine challenge by microplate reader analysis; type: functional, cell-based; details: read-out: pA2 (converted)
[4] = Tmax in beagle dog at 10 mg/kg, po; type: ADME, organism-based, Canis lupus familiaris; design: dose 10 mg/kg, route oral; details: in vivo
[5] = AUC in Sprague-Dawley rat at 2 mg/kg, iv; type: ADME, organism-based; design: dose 2 mg/kg, route intravenous; details: plasma
Canis familiaris = experiment: AUC in beagle dog at 2 mg/kg, iv; type: ADME, organism-based, Canis lupus familiaris, Plasma; design: dose 2 mg/kg, route intravenous; details: in vivo
[6] = Tmax in Balb/c mouse at 20 mg/kg, po; type: ADME, organism-based; design: dose 20 mg/kg, route oral; details: in vivo
[7] = Half life in beagle dog at 10 mg/kg, po; type: ADME, organism-based, Canis lupus familiaris; design: dose 10 mg/kg, route oral; details: in vivo
Rattus norvegicus [8] = experiment: Half life in Sprague-Dawley rat at 2 mg/kg, iv; type: ADME, organism-based; design: dose 2 mg/kg, route intravenous; details: in vivo
[9] = Oral bioavailability in Sprague-Dawley rat at 10 mg/kg; type: ADME, organism-based; details: in vivo
[10] = Half life in beagle dog at 2 mg/kg, iv; type: ADME, organism-based, Canis lupus familiaris; design: dose 2 mg/kg, route intravenous; details: in vivo
[11] = AUC in Balb/c mouse at 20 mg/kg, po; type: ADME, organism-based; design: dose 20 mg/kg, route oral; details: plasma
[12] = AUC in beagle dog at 10 mg/kg, po; type: ADME, organism-based, Canis lupus familiaris; design: dose 10 mg/kg, route oral; details: plasma
[13] = Cmax in Balb/c mouse at 20 mg/kg, po; type: ADME, organism-based; design: dose 20 mg/kg, route oral; details: in vivo
[14] = AUC in Sprague-Dawley rat at 10 mg/kg, po; type: ADME, organism-based; design: dose 10 mg/kg, route oral; details: plasma
[15] = Half life in Sprague-Dawley rat at 10 mg/kg, po; type: ADME, organism-based; design: dose 10 mg/kg, route oral; details: in vivo
[16] = Volume of distribution at steady state in beagle dog at 2 mg/kg, iv; type: ADME, organism-based, Canis lupus familiaris; design: dose 2 mg/kg, route intravenous; details: in vivo, read-out: Vdss
Rattus norvegicus [17] = experiment: Clearance in Sprague-Dawley rat at 2 mg/kg, iv; type: ADME, organism-based; design: dose 2 mg/kg, route intravenous; details: in vivo
[18] = Initial plasma concentration in Sprague-Dawley rat at 2 mg/kg, iv; type: ADME, organism-based; design: dose 2 mg/kg, route intravenous
[19] = Oral bioavailability in beagle dog at 10 mg/kg; type: ADME, organism-based, Canis lupus familiaris; details: in vivo
Rattus norvegicus [20] = experiment: Volume of distribution at steady state in Sprague-Dawley rat at 2 mg/kg, iv; type: ADME, organism-based; design: dose 2 mg/kg, route intravenous; details: in vivo
[21] = Tmax in Sprague-Dawley rat at 10 mg/kg, po; type: ADME, organism-based; design: dose 10 mg/kg, route oral; details: in vivo
[22] = Cmax in Sprague-Dawley rat at 10 mg/kg, po; type: ADME, organism-based; design: dose 10 mg/kg, route oral; details: in vivo
[23] = Initial plasma concentration in beagle dog at 2 mg/kg, iv; type: ADME, organism-based, Canis lupus familiaris; design: dose 2 mg/kg, route intravenous
[24] = Half life in Balb/c mouse at 20 mg/kg, po; type: ADME, organism-based; design: dose 20 mg/kg, route oral; details: in vivo
[25] = Cmax in beagle dog at 10 mg/kg, po; type: ADME, organism-based, Canis lupus familiaris; design: dose 10 mg/kg, route oral; details: in vivo
Mus musculus = experiment: Antiinflammatory activity in po dosed Balb/c mouse assessed as inhibition of LPS-induced TNF-alpha release at plasma concentration of 62.5 nM administered 30 mins prior to LPS challenge measured after 2 hrs by ELISA; type: functional, organism-based
[26] = Permeability from apical to basolateral side in human Caco cells; type: ADME, cell-based; details: Caco-2, read-out: permeability
Histamine H4 receptor [27] = molecular target: T2, Histamine H4 receptor (Mus musculus, UniProt Q91ZY2); experiment: Antagonist activity at mouse histamine H4 receptor expressed in SK-N-MC cells assessed as reduction of histamine-induced inhibition of cAMP-mediated beta-galactosidase reporter gene activity treated 10 mins prior to histamine challenge by microplate reader analysis; type: functional, cell-based; details: read-out: pA2 (converted)
T2 sequence (Q91ZY2 whole entry): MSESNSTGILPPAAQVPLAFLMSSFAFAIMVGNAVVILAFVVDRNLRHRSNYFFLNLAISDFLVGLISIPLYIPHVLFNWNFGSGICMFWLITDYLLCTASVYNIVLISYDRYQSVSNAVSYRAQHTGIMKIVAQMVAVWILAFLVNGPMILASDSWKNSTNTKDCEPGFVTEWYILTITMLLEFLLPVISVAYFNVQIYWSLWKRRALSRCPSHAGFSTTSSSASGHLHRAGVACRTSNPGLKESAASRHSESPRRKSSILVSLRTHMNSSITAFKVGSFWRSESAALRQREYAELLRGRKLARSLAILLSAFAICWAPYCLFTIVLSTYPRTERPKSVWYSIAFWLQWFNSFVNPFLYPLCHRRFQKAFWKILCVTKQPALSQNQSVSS

[28] = Oral bioavailability in rat at 10 mg/kg; type: ADME, organism-based; details: in vivo
[29] = Permeability from basolateral to apical side in human Caco cells; type: ADME, cell-based; details: Caco-2, read-out: permeability
[30] = AUC in rat at 2 mg/kg, iv; type: ADME, organism-based; design: dose 2 mg/kg, route intravenous; details: plasma
[31] = Fraction unbound in human plasma; type: ADME, cell-free
[32] = Half life in rat at 10 mg/kg, po; type: ADME, organism-based; design: dose 10 mg/kg, route oral; details: in vivo
Histamine H4 receptor [33] = molecular target: T2, Histamine H4 receptor; experiment: Displacement of [3H]histamine from mouse histamine H4 receptor expressed in SK-N-MC cells after 45 mins by competition binding analysis; type: cell-based
Procedure, shortened: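 Transfected cells expressing the H4 receptor, competition against [3H]histamine. Ki is the geometric mean of at least three independent determinations (each in triplicate), calculated by the Cheng–Prusoff equation.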

[34] = Clearance in rat at 2 mg/kg, iv; type: ADME, organism-based; design: dose 2 mg/kg, route intravenous; details: in vivo
Histamine H3 receptor = Histamine H3 receptor (Homo sapiens, UniProt Q9Y5N1); experiment: Displacement of [3H]N-alpha-methylhistamine from human recombinant histamine H3 receptor expressed in SK-N-MC cells after 45 mins by competition binding analysis; type: cell-based
[35] = molecular target: Voltage-gated inwardly rectifying potassium channel KCNH2 (Homo sapiens, UniProt Q12809); experiment: Inhibition of human ERG channel transfected in HEK293 cells assessed as reduction in delayed rectifier current by patch clamp assay; type: cell-based
Procedure, shortened: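 The delayed rectifier current (IKr) was recorded in hERG-transfected HEK293 cells with the compound at 3 μM.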

[36] = Half life in rat at 2 mg/kg, iv; type: ADME, organism-based; design: dose 2 mg/kg, route intravenous; details: in vivo
[37] = Volume of distribution at steady state in rat at 2 mg/kg, iv; type: ADME, organism-based; design: dose 2 mg/kg, route intravenous; details: in vivo, read-out: Vdss
[38] = Cmax in rat at 10 mg/kg, po; type: ADME, organism-based; design: dose 10 mg/kg, route oral; details: in vivo
[39] = Half life in rat microsomes; type: ADME, Microsome
[40] = Half life in human microsomes; type: ADME, Microsome

Histamine H3 receptor, sequence (Q9Y5N1 whole entry): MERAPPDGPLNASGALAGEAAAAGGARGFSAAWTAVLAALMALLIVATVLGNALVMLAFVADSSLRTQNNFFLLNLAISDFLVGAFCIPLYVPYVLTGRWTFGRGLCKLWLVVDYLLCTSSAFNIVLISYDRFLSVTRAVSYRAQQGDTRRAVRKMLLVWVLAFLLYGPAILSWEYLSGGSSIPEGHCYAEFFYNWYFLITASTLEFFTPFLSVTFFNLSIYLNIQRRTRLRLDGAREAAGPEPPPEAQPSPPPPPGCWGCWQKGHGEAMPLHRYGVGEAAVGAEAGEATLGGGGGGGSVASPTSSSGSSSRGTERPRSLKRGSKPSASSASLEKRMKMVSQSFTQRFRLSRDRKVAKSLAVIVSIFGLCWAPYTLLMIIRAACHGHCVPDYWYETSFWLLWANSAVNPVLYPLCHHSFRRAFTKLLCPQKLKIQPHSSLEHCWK
Voltage-gated inwardly rectifying potassium channel KCNH2, sequence (Q12809 whole entry): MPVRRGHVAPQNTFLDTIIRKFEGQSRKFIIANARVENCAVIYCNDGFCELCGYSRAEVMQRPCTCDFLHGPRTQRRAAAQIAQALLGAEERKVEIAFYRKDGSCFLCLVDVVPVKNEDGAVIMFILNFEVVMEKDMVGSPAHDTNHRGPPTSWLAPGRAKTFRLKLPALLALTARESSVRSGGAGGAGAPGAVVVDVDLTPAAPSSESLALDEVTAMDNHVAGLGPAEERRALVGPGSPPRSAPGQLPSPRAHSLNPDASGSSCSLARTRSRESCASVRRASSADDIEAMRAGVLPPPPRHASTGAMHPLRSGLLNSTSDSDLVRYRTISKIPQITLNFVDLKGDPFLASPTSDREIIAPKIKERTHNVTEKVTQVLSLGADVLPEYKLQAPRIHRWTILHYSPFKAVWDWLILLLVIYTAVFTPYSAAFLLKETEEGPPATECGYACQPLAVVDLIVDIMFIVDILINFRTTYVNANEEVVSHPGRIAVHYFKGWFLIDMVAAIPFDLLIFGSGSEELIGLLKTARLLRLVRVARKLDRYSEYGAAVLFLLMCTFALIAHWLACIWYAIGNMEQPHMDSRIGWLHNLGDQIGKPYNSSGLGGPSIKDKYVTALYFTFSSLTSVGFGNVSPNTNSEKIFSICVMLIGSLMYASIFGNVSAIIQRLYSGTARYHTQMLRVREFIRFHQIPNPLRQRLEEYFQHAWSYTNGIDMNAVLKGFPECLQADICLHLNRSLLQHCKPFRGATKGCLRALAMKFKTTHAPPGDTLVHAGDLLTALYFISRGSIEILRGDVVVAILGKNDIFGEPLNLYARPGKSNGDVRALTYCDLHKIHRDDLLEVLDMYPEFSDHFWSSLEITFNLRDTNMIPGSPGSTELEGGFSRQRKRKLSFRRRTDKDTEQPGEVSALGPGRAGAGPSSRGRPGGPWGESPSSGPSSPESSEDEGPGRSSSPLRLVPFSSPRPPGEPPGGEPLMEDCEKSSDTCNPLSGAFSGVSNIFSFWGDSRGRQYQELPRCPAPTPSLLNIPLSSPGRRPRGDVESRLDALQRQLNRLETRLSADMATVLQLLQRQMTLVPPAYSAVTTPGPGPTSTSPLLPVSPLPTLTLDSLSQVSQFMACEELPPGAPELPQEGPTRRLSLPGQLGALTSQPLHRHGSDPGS

Structure (SMILES): CC(C)(C)c1cc(N2CC[C@@H](N)C2)nc(N)n1
pKi (Histamine H4 receptor [1]): 8.03 | pEC50 (Histamine H4 receptor [2]): < 5.00 | Kb (Histamine H4 receptor [3]): 5.01 nM

Structure (SMILES): CN[C@@H]1CCN(c2cc(C(C)C)nc(N)n2)C1
pEC50 (Histamine H4 receptor [2]): < 5.00 | Kb (Histamine H4 receptor [3]): 12.6 nM

Structure (SMILES): Nc1nc(C2CCCC2)cc(N2CCC3(CCCN3)C2)n1 (centres undefined)
pKi (Histamine H4 receptor [1]): 7.95 | pEC50 (Histamine H4 receptor [2]): < 5.00 | Kb (Histamine H4 receptor [3]): 2.51 nM

Structure (SMILES): CCc1cc(N2CC[C@@H](NC)C2)nc(N)n1
inhibition (Mus musculus): Active | Papp A→B [26]: 54 ×10⁻⁶ cm/s | Kb (Histamine H4 receptor [27]): 50.1 nM | bioavailability [28]: 50% | Papp B→A [29]: 14 ×10⁻⁶ cm/s | AUC [30]: 11 µM·h | fraction unbound [31]: 0.26 | half-life [32]: 9.7 h | pKi (Histamine H4 receptor [33]): 7.21 | clearance [34]: 5 mL/min/kg | pKi (Histamine H3 receptor): 6.17 | pEC50 (Histamine H4 receptor [2]): < 5.00 | INH [35]: > 10 µM | Kb (Histamine H4 receptor [3]): 10 nM | half-life [36]: 5.3 h | Vd [37]: 6.3 L/kg | Cmax [38]: 1.5 µM | half-life [39]: 1.05 h | half-life [40]: > 2 h

Structure (SMILES): CN[C@@H]1CCN(c2cc(C3CCCC3)nc(N)n2)C1
pKi (Histamine H4 receptor [1]): 8.96 | pEC50 (Histamine H4 receptor [2]): < 5.00 | Kb (Histamine H4 receptor [3]): 0.251 nM

The remaining lines, values ahead:

pKi (Histamine H4 receptor [1]): 7.70
Structure (SMILES): CN1CCN(C(=O)c2cc3c([nH]2)CCCC3)CC1

Tmax [4]: 0.6 h | AUC [5]: 11 µM·h | AUC (Canis familiaris): 8.1 µM·h | Tmax [6]: 0.5 h | half-life [7]: 10 h | t1/2 (Rattus norvegicus [8]): 5.3 h | bioavailability [9]: 50% | half-life [10]: 9.3 h | AUC [11]: 60 µM·h | AUC [12]: 45 µM·h | Cmax [13]: 8.5 µM | AUC [14]: 27.8 µM·h | half-life [15]: 9.3 h | Vd [16]: 15.1 L/kg | CL (Rattus norvegicus [17]): 5.5 mL/min/kg | C0 [18]: 19 µM | bioavailability [19]: 112% | pEC50 (Histamine H4 receptor [2]): < 5.00 | Vdss (Rattus norvegicus [20]): 6.3 L/kg | Kb (Histamine H4 receptor [3]): 10 nM | Tmax [21]: 5 h | Cmax [22]: 1.6 µM | C0 [23]: 2.5 µM | half-life [24]: 5.2 h | Cmax [25]: 4.2 µM
Structure (SMILES): CN[C@@H]1CCN(c2cc(Cc3ccccc3)nc(N)n2)C1

pKi (Histamine H4 receptor [1]): 7.52 | pEC50 (Histamine H4 receptor [2]): < 5.00 | Kb (Histamine H4 receptor [3]): 10 nM
Structure (SMILES): CN[C@H]1CN(c2cc(C3CCCC3)nc(N)n2)C[C@@H]1O (relative stereo)
